From ChEMBL document CHEMBL1152541, “Staurosporine tethered peptide ligands that target cAMP-dependent protein kinase (PKA): optimization and selectivity profiling” (Bioorg Med Chem, 2009)
*1 amine or outer side, *2 acyl side, *3 side chain or, on linkers, in order; H or OH if unused. Where a SMILES comes first, the peptide text is derived from it. Bridges are numbered along the chain shown (N, C = ends). [ ]: non-standard residue; d: D form. The star is where a group is joined. Staurosporine = CO[C@@H]1[C@H](N(C)*)C[C@H]2O[C@]1(C)n1c3ccccc3c3c4c(c5c6ccccc6n2c5c31)C(=O)NC4; Suc = O=C(CCC(=O)[*:2])[*:1]; Dap = NC[C@H](N)C(=O)O; βAla = NCCC(=O)O

Columns and labels:
[1] = biological target: T1, Serine/threonine-protein kinase Chk1 (Homo sapiens) (UniProt O14757); test: Ratio of compound to staurosporine binding affinity to CHK1 in presence of DTT
T1 sequence (whole entry): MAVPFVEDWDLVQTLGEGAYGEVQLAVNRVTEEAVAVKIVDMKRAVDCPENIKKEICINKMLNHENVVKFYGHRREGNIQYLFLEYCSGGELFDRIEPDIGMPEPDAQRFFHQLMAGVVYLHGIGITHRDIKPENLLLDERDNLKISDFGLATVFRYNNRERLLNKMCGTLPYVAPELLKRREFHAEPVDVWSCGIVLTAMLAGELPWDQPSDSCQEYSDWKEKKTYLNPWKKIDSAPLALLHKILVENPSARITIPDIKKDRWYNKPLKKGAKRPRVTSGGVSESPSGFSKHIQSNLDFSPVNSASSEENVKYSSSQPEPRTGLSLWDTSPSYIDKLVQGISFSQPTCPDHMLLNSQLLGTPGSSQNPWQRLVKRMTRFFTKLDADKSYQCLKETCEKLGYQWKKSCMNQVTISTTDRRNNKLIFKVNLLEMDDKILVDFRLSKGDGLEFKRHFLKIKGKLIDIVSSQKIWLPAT

[2] = biological target: Dual specificity mitogen-activated protein kinase kinase 2 (Homo sapiens) (UniProt P36507); test: Binding affinity to human MEK2 at 500 nM by cell-based competition binding assay relative to control in presence of DTT
Chain of Dual specificity mitogen-activated protein kinase kinase 2 (Homo sapiens) (P36507 whole entry): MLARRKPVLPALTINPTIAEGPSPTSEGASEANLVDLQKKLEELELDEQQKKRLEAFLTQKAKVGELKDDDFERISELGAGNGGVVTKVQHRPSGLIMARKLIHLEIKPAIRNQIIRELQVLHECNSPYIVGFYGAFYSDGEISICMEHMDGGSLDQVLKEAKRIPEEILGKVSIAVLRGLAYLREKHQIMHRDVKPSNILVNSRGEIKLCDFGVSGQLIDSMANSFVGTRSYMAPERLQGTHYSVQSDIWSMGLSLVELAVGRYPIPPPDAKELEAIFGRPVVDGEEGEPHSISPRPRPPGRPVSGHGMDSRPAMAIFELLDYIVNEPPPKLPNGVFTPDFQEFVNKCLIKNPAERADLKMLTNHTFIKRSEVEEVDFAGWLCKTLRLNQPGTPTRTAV

[3] = biological target: T2, Serine/threonine-protein kinase DCLK1 (Homo sapiens) (UniProt O15075); test: Binding affinity to human DCAMKL1 at 200 nM by cell-based competition binding assay relative to control in presence of DTT
T2 sequence (whole entry): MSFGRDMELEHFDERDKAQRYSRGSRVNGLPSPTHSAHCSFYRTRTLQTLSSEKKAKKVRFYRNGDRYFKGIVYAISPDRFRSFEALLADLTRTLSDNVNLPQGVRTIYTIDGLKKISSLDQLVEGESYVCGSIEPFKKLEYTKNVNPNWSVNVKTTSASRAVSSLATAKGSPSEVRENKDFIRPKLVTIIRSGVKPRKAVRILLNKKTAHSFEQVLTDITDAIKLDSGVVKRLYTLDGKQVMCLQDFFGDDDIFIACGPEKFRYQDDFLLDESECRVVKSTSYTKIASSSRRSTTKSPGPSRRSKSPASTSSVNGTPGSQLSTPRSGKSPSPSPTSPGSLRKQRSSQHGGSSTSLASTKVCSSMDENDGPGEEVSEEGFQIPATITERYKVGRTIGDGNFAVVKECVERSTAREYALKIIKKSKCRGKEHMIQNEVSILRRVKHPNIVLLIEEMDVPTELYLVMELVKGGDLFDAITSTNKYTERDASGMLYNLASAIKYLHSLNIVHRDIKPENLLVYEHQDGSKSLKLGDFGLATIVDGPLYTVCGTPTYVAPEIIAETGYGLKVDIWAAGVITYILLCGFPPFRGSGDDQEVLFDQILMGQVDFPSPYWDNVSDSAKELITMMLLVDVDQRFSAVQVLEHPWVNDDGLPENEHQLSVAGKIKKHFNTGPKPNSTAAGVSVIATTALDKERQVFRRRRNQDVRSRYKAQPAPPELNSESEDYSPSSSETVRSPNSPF
In short: (§1)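 Commercial (Ambit) competitive kinase-binding panel of 90 kinases measured the binding profile. Run under reducing conditions of 7.5 mM DTT. Binding is expressed relative to control.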

[4] = biological target: Non-receptor tyrosine-protein kinase TYK2 (Homo sapiens) (UniProt P29597); test: Binding affinity to human TYK2 kinase domain 2 at 200 nM by cell-based competition binding assay relative to control in presence of DTT
Chain of Non-receptor tyrosine-protein kinase TYK2 (Homo sapiens) (P29597 whole entry, the tested form may be a part): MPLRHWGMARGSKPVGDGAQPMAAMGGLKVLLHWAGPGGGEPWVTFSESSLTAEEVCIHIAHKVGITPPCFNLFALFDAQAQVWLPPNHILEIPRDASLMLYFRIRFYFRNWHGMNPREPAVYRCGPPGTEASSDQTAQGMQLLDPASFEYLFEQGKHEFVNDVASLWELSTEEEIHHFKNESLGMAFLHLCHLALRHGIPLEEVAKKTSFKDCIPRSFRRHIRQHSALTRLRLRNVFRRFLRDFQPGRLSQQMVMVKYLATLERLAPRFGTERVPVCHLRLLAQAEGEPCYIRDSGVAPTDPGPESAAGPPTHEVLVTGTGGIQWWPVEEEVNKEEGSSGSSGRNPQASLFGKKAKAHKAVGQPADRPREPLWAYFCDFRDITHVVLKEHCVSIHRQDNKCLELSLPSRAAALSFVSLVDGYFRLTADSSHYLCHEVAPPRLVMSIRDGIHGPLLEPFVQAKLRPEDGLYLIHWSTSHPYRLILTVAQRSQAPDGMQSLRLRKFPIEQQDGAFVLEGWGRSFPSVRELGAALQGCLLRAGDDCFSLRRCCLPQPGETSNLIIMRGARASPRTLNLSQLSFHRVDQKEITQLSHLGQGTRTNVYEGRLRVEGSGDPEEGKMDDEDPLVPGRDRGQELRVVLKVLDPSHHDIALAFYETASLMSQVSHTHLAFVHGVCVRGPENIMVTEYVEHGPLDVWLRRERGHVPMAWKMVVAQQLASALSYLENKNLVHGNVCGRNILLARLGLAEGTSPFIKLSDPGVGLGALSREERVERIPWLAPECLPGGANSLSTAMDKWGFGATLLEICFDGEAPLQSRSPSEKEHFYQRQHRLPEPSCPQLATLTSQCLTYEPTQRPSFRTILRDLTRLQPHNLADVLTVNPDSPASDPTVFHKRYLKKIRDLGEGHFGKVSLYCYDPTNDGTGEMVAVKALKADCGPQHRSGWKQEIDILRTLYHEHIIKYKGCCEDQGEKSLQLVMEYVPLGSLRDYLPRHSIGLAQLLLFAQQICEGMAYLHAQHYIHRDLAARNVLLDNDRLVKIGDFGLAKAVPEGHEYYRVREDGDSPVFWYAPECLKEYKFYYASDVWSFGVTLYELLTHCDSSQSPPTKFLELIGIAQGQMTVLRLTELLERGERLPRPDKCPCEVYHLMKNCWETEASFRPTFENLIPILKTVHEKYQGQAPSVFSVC

[5] = system: Serine/threonine-protein kinase B-raf (Homo sapiens), P15056 [V600E]; test: Binding affinity to human BRAF V600E mutant at 50 nM by cell-based competition binding assay relative to control in presence of DTT
Chain of Serine/threonine-protein kinase B-raf (Homo sapiens), P15056 [V600E] (P15056 whole entry V600E): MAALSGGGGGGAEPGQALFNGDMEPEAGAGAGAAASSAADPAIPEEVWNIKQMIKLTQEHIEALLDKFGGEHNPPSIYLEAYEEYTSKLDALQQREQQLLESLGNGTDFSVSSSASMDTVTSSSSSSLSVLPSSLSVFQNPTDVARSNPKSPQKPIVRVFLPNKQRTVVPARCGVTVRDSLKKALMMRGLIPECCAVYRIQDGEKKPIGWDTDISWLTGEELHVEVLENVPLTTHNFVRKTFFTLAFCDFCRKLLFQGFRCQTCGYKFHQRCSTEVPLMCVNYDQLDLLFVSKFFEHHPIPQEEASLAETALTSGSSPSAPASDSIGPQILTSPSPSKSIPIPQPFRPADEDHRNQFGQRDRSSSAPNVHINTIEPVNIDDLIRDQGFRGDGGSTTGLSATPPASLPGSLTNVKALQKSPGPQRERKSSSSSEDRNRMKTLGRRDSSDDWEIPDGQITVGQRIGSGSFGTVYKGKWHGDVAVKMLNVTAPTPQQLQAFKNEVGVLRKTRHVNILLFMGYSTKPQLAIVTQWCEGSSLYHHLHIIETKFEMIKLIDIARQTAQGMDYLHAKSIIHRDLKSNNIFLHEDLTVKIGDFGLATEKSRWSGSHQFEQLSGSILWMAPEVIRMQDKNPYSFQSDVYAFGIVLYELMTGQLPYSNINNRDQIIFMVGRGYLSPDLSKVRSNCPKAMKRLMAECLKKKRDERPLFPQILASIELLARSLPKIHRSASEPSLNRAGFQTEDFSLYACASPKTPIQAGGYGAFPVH
In short: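 Kinase binding profiling ran on a commercial (Ambit) competitive binding screen against a panel of 90 kinases. The screen used reducing conditions with 7.5 mM DTT. To withstand the DTT, the bivalent ligand was tested as its amide isostere, with the disulfide replaced. A staurosporine derivative carrying a 3 β-alanine linker was run as the reference compound.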

[6] = biological target: Casein kinase I isoform delta (Homo sapiens) (UniProt P48730); test: Binding affinity to human CSNK1D at 50 nM by cell-based competition binding assay relative to control in presence of DTT; in short: as §1
Chain of Casein kinase I isoform delta (Homo sapiens) (P48730 whole entry, looked up, canonical isoform): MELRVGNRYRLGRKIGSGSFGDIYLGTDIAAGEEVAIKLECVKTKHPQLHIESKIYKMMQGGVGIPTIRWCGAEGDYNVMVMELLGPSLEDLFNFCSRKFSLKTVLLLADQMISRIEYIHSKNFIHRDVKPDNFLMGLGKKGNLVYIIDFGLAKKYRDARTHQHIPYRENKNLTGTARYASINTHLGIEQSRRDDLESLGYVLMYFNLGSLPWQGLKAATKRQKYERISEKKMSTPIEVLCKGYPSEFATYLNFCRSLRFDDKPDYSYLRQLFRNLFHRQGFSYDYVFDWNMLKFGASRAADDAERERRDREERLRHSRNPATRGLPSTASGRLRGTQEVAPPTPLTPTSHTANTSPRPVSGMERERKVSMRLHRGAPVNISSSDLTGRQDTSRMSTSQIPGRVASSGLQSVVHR

[7] = biological target: Mast/stem cell growth factor receptor Kit (Homo sapiens) (UniProt P10721); test: Binding affinity to human KIT at 50 nM by cell-based competition binding assay relative to control in presence of DTT
Chain of Mast/stem cell growth factor receptor Kit (Homo sapiens) (P10721 whole entry): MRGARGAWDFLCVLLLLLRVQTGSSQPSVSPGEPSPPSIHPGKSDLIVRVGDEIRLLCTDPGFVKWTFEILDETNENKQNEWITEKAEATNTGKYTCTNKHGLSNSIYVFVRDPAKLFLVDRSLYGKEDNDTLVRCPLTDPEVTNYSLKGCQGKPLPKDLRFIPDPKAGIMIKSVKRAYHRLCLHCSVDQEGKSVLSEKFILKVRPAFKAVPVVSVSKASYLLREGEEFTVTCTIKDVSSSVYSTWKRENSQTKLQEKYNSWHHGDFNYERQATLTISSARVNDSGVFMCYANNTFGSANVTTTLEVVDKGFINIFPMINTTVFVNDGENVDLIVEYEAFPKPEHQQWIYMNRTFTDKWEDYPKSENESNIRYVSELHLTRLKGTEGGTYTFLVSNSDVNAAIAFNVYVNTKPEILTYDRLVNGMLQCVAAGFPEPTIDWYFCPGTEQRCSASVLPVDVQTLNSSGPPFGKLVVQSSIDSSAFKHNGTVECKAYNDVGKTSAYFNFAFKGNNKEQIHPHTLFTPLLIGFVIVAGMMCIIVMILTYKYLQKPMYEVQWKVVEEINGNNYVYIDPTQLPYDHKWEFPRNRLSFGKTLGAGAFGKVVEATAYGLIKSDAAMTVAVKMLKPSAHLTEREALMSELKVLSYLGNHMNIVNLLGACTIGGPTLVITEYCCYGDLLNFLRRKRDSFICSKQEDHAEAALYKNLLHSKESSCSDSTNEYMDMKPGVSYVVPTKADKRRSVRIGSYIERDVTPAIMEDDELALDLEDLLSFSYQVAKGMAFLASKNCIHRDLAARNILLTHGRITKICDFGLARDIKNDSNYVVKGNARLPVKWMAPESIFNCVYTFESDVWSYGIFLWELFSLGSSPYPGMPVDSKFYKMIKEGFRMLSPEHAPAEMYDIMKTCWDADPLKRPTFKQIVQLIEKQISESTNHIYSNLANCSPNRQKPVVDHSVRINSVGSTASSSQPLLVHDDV
In short: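 Competition binding screen (Ambit) across a panel of 90 kinases, scoring test ligand displacement of each kinase's binding relative to control. The screen ran under reducing conditions with 7.5 mM DTT.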

[8] = biological target: T3, 3-phosphoinositide-dependent protein kinase 1 (Homo sapiens) (UniProt O15530); test: Binding affinity to human PDPK1 at 50 nM by cell-based competition binding assay relative to control in presence of DTT
T3 sequence (whole entry): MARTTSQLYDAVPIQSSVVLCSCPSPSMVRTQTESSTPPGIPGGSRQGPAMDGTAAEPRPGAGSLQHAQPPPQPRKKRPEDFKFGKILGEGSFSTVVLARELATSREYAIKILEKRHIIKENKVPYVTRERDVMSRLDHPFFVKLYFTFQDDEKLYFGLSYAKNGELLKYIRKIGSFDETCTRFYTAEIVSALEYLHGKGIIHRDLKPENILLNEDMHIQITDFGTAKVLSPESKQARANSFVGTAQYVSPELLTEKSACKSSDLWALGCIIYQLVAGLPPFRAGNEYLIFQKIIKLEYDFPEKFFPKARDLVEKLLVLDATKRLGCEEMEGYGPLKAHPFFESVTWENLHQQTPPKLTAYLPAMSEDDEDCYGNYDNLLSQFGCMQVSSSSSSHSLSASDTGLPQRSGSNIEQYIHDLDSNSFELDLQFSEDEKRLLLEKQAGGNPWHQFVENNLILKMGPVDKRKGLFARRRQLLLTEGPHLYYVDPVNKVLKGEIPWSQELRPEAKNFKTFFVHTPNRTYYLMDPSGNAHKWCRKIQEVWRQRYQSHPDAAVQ

## CO[C@@H]1[C@H](N(C)C(=O)CCC(=O)NCCC(=O)NCCC(=O)NCCC(N)=O)C[C@H]2O[C@]1(C)n1c3ccccc3c3c4c(c5c6ccccc6n2c5c31)C(=O)NC4
[1]
  Selectivity ratio: 84
[2]
  Activity: 86%

## CO[C@@H]1[C@H](N(C)C(=O)CCC(=O)NCCC(=O)NCCC(=O)NCCC(=O)NCCC(=O)NCCC(=O)NCCC(=O)NCCC(=O)N[C@H]2CSSC[C@@H](C(=O)NCC(N)=O)NC(=O)CNC(=O)[C@H](Cc3ccccc3)NC(=O)[C@H](C(C)C)NC(=O)[C@H](CCCNC(=N)N)NC(=O)[C@H](Cc3ccccc3)NC(=O)[C@H](C(C)C)NC2=O)C[C@H]2O[C@]1(C)n1c3ccccc3c3c4c(c5c6ccccc6n2c5c31)C(=O)NC4 ({Staurosporine-Suc-βAla-βAla-βAla-βAla-βAla-βAla-βAla}-CVFRVFGCG-NH2; disulfide 1-8)
[3]
  Activity: 100%
[4]
  Activity: 62%

## CO[C@@H]1[C@H](N(C)C(=O)CCC(=O)NCCC(=O)NCCC(=O)NCCC(=O)NCCC(=O)NCCC(=O)NCCC(=O)NCCC(=O)N[C@H]2CNC(=O)C[C@@H](C(N)=O)NC(=O)CNC(=O)[C@H](Cc3ccccc3)NC(=O)[C@H](C(C)C)NC(=O)[C@H](CCCNC(=N)N)NC(=O)[C@H](Cc3ccccc3)NC(=O)[C@H](C(C)C)NC2=O)C[C@H]2O[C@]1(C)n1c3ccccc3c3c4c(c5c6ccccc6n2c5c31)C(=O)NC4 ({Staurosporine-Suc-βAla-βAla-βAla-βAla-βAla-βAla-βAla}-[Dap]VFRVFGD-NH2; lactam 1-8)
[5]
  Activity: 84%
[6]
  Activity: 100%
[7]
  Activity: 85%
[8]
  Activity: 48%
